This is a sample that favours compounds with a hit; in the whole collection about 1.8% have one here.
FLuc stim CS – firefly luciferase counter-screen for stimulation assays; P08659; ATPlite luciferase biochemical, luminescence, 10 min; 0 = ATP-free wells, 1 = DMSO control; activation factor at 10 µM; 200,000 tested, under 10 active; AID 1027;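 active = luciferase activation factor, scaled between plate controls, of at least 2 with compound at 10 µM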
Target sequence (P08659 whole entry, looked up): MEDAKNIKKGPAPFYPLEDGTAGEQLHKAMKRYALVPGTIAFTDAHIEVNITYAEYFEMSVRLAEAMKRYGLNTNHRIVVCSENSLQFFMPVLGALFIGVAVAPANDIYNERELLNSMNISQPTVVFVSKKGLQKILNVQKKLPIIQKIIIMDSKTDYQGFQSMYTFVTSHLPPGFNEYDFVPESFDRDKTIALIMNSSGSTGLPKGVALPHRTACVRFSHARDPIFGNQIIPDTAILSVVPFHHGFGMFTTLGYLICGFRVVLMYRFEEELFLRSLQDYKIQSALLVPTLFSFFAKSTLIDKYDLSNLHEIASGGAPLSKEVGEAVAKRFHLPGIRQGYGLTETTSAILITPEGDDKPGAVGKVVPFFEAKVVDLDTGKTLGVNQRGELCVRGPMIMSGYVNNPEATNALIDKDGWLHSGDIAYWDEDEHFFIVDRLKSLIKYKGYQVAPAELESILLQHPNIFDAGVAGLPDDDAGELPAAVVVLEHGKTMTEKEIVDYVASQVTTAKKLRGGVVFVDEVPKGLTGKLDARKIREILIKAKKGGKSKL
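Assay system: Luciferase/luciferin detection reagent, cell-free biochemical luciferase assay / Read-out: luciferase activation / Benchmarks: No-ATP low control, compound-free enzyme-plus-ATP high control / Medium: PBS buffer for ATP / Detection: luminescence measurement of luciferase light output / Schedule: 10 min at ambient temperature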
PPC-1+TRAIL kill – kills PPC-1 cancer cells in the presence of TRAIL; hit rate 0.41% among 220,000; PPC-1 cells + TRAIL, ATPLite viability luminescence; cell killing (% activity), % at 4 µM or 5 µM; AID 1443;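 active = cell killing above 50% in the first pass at 4 µM, then a duplicate retest at 5 µM averaging 50% or more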
C8 TRAIL sens – sensitizes caspase-8 expressing cells to TRAIL. NB7+C8 cells + TRAIL, ATPlite viability luminescence. inhibition (viability loss, TRAIL sensitization), % at 10 µM. hit rate 1% among 360,000. AID 624354;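 active = compounds causing at least 50% loss of cell viability in the single-dose screen, relative to plate controls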
beta cell repl – MIN6 beta-cell proliferation induction | MIN6 cells proliferation, ATPlite luminescence, 48 h; cells starved in 0.2% serum; 100% = growth in 10% serum | proliferation, % at 10 µM | hit rate 0.29% among 330,000 | AID 2380;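 active = compounds whose signal lies at least 3.5 SD above the mean of all wells on their plate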
iPSC survival up – enhancers of human iPSC single-cell survival. hiPSC single-cell survival, ATPlite luminescence; 100% = ROCK inhibitor wells, 0% = DMSO. survival enhancement, % at 20 µM. hit rate 0.044% among 360,000. AID 602274; in the data active = survival enhancement above about 18%;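 also: cells exposed to compounds for 16 hours before the ATP read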
FLuc inh counter – counter-screen for luciferase assay inhibitors: firefly luciferase inhibition; inhibition, % at 10 µM; AID 1006; hit rate 1.5% among 200,000; ATPLite firefly luciferase biochemical luminescence, 10 min;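 active = inhibition above about 50% when tested at 10 µM, limit read from the data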
Numbers stand for hits; . = inactive; / = no result given.

SMILES	FLuc stim CS	PPC-1+TRAIL kill	C8 TRAIL sens	beta cell repl	iPSC survival up	FLuc inh counter
COCCCN=C1NN=C(c2cc(C)n(-c3ccccc3)c2C)CS1	.	.	.	.	.	.
NC(=O)c1ccccc1NC(=O)/C=C/c1c(Cl)cccc1Cl	.	.	.	.	.	.
C#Cc1ccc(NC(=O)C2(C)CCN2C(=O)c2ccccc2CCc2ccccc2)cc1 (centres undefined)	/	/	89	/	.	/
CCc1c(C(=O)Nc2ccc(OC)cc2)[nH]c(C)c1C(C)=O	.	.	.	.	22	.
O=Nc1c(-c2c(O)[nH]c3cc(Br)ccc23)[nH]c2ccccc12	/	/	83.5	.	.	/
c1ccc(-c2cc3cc4c(cc3cn2)OCO4)cc1	/	/	51	.	.	/
Brc1ccc(-c2cn3ccccc3n2)cc1	/	.	47.4	.	.	/
NC(Cc1ccc(C(F)(F)F)cc1)c1csc(NC(=O)Nc2ccccc2Oc2ccccc2)n1 (centres undefined)	/	/	87	/	.	/
CCN(CC(=O)Nc1ccc2c(c1)OCCO2)C(=O)COc1ccc(C(C)=O)cc1	/	/	.	/	.	/
COCC(C)n1c(C)cc(C(=O)Cn2nc(C(=O)O)c3ccccc3c2=O)c1C (centres undefined)	.	.	.	.	.	71
O=C(Nc1ccc(O)cc1)c1ccc(NC(=O)c2cccs2)cc1	/	/	66	.	.	/
O=C(CNC(=O)c1ccccc1F)N/N=C/c1cccnc1	/	/	.	.	.	/
O=C(Nc1nnc(-c2ccc(Br)cc2)o1)c1cccc(N2C(=O)CCC2=O)c1	/	/	.	.	.	/
Cc1ccc(S(=O)(=O)N(C)c2ccc3c(c2)C(=O)c2ccccc2-3)cc1	/	/	.	/	.	/
COc1ccccc1NC(=O)COC(=O)/C=C/c1ccc2c(c1)OCO2	.	/	.	.	.	.
COc1ccc(CCNc2cc(C)[nH]c(=O)c2)cc1OC	/	/	.	.	.	/
Cc1ccc(-n2nc3ccc(N)cc3n2)cc1	.	.	.	.	.	75.5
CCOC(=O)CNC(=O)CSc1nnc(NC(=O)c2ccc3c(c2)OCO3)s1	/	/	83	.	.	/
N/C(=N\OC(=O)c1ccco1)c1ccccc1	.	.	.	.	.	58.1
O=C1c2ccc(Cl)cc2S(=O)(=O)c2cccc(C(=O)N3CCN(c4ccc(Cl)cn4)CC3)c21	/	/	59	.	.	/
Cc1cc(C(=O)CSc2n[nH]c(N)n2)c(C)n1-c1ccccc1	.	.	.	.	.	59
O=C(OCC(=O)N1CCN(c2ccccc2)CC1)c1cccs1	/	/	.	.	.	/
O=C(NCc1ccccc1Cl)[C@H]1CCCN1C(=O)[C@H]1CCCN1C(=O)c1ccccc1	/	/	.	/	.	/
C/C(=N/OC(=O)c1c(F)cccc1F)c1nccs1	.	.	.	.	.	81.0
Nc1nc(=S)c2[nH]cnc2[nH]1	/	/	75	.	.	/
SMILES	FLuc stim CS	PPC-1+TRAIL kill	C8 TRAIL sens	beta cell repl	iPSC survival up	FLuc inh counter
O=C(NCc1ccc(Cl)s1)C1CCC(=O)N(CCc2ccccn2)C1 (centres undefined)	/	/	.	.	.	/
CC(C)NC(=O)C1(C)CCN1C(=O)C1(c2ccccc2)CCCC1 (centres undefined)	/	/	.	/	.	/
CCN(CC(=O)Nc1ccc(NC(C)=O)cc1)c1ccc(C(F)(F)F)cn1	.	.	.	.	.	.
COc1cc(S(=O)(=O)N2CCN(c3ccccc3F)CC2)ccc1Cl	.	.	.	.	.	74
Cc1ccc(C(=O)Nc2ccc(-c3csc(C)n3)cc2)cc1	.	.	.	.	.	.
CN(CC(=O)Nc1ccc(F)c(F)c1F)C(=O)CCN1C(=O)C2CC=CCC2C1=O (centres undefined)	/	/	.	/	.	/
O=C(CSc1ncccn1)NCC1CCCO1 (centres undefined)	/	/	.	.	.	/
COc1cccc(N2CCN(S(=O)(=O)c3ccc4c(c3)NC(=O)C(C)C(=O)N4)CC2)c1 (centres undefined)	/	/	.	.	.	/
CC(C)C(=O)Nc1cccc(C(=O)OCC(=O)c2ccc(Cl)cc2Cl)c1	.	.	.	.	.	54
O=[N+]([O-])c1cccc(S(=O)(=O)Nc2ccc3cn[nH]c3c2)c1	/	/	.	.	.	/
CC(Sc1nnnn1-c1cccc(F)c1)C(=O)NC1CCCC1 (centres undefined)	/	/	.	.	.	/
Cc1ccccc1NC(=O)c1c(C)[nH]c(=S)c(C#N)c1-c1ccco1	.	60.1	.	.	.	.
COc1ccc(C(=O)Nc2cc(C)on2)cc1	.	.	57	.	.	73
O=C(NC(=S)NNS(=O)(=O)c1ccc(Cl)cc1)c1cccnc1	.	.	.	.	.	.
O=C(Nc1ccccc1)c1cc2ccccc2o1	.	.	56	.	.	74
COc1ccc2cc(CNCCOCCOCCNCc3ccc4cc(OC)ccc4c3)ccc2c1	/	/	88	/	.	/
Clc1ccc(-n2nnc(-c3nccs3)n2)cc1Cl	.	.	.	.	.	59
CCCCCCCCCCCCCCCC[N+](C)(C)CC	/	/	92	.	.	/
O=C(CN1C(=O)NC2(CCCCC2)C1=O)NCCc1ccccc1	/	/	.	.	.	/
Cc1ccccc1N1C(N)=NC(N)=NC1(C)C	.	.	/	.	/	.
O=C(/C=C/c1ccco1)N1CCc2ccccc21	.	.	.	.	.	82
Cc1ccc(-c2nn3c(C)nnc3s2)cc1NC(=O)c1ccc(-c2cccc(Cl)c2)o1	.	.	.	.	.	.
CCOC(=O)c1cc([N+](=O)[O-])cc([N+](=O)[O-])c1Sc1ncnc2nc[nH]c12	/	/	67.3	/	.	/
COc1ccc(C(=O)Nc2cccc(OC)c2)cc1	.	.	53	.	.	67
Cc1ccc(S(=O)(=O)N(C)S(=O)(=O)c2ccc(C#N)cc2)cc1	/	/	/	.	/	/
SMILES	FLuc stim CS	PPC-1+TRAIL kill	C8 TRAIL sens	beta cell repl	iPSC survival up	FLuc inh counter
CC(C)(C)C(=O)O/N=C(\N)c1ccc(Br)cc1	/	.	.	.	.	/
Cc1[nH]nc2nc(SCC(=O)NCCC3=CCCCC3)n(-c3ccc(Br)cc3)c(=N)c12	/	/	80	.	.	/
CC1COc2c3ccccc3nn21 (centres undefined)	/	/	.	/	.	/
O=C(COc1ccccc1)Nc1c2c(nn1-c1ccccc1)CS(=O)C2 (centres undefined)	/	/	.	.	.	/
Cc1ccc(-c2cn3nc(C)c(C)nc3n2)cc1	.	.	.	.	.	75
Cc1cc2nc(-c3ccc(Cl)cc3)c(CC3CCCCC3)n2c(C)c1Br	/	/	.	/	.	/
COc1cccc(CSC(C(=O)O)c2ccccc2)c1 (centres undefined)	/	/	.	/	.	/
COc1ccc2c(c1)CC/C2=N\OC(=O)c1cccc(C)c1	.	.	.	.	.	78
CCCCNC(=O)C1(C)CCC(=O)N1C1CC1 (centres undefined)	/	/	.	/	.	/
